Test results published in ChEMBL document CHEMBL1833913, “Structure-activity relationship study of pyridazine derivatives as glutamate transporter EAAT2 activators” (Bioorg Med Chem Lett, 2011).
The source made the active and inactive calls. No cut-off for these calls is given here.

Legend:
Astrocyte [1] = assay: Increase of EAAT2 expression in mouse primary astrocytes at 10 uM after 24 hrs by Western blot analysis relative to control; type: functional
Summary of the method: (§1)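 PA-EAAT2 cells (primary astrocyte line stably expressing EAAT2 mRNA) were incubated with compound at 10 μM for 4 h or 24 h. Cells were then harvested and EAAT2 protein measured by Western blot. Results are given as fold increase over DMSO control.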

Astrocyte [2] = assay: Increase of EAAT2 expression in mouse primary astrocytes after 24 hrs by Western blot analysis relative to GAPDH protein expression; type: functional, cell-based
Summary of the method: (§2)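 PA-EAAT2 cells (primary astrocyte line stably expressing EAAT2 mRNA) were exposed for 24 h to a 6-point series (0.1, 0.3, 1.0, 5.0, 10.0, 30.0 μM). EAAT2 protein was measured by Western blot and normalised separately to β-actin or GAPDH. Fold increase and EC50 were derived from the dose-response. Values are means of four separate experiments.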

Astrocyte [3] = assay: Increase of EAAT2 expression in mouse primary astrocytes at 1 uM after 24 hrs by Western blot analysis relative to GAPDH protein expression; type: functional; summary of the method: as §2
Astrocyte [4] = assay: Increase of EAAT2 expression in mouse primary astrocytes at 10 uM after 24 hrs by Western blot analysis relative to beta-actin protein expression; type: functional; summary of the method: as §2
Astrocyte [5] = assay: Increase of EAAT2 expression in mouse primary astrocytes at 10 uM after 4 hrs by Western blot analysis relative to control; type: functional; summary of the method: as §1
Astrocyte [6] = assay: Increase of EAAT2 expression in mouse primary astrocytes after 24 hrs by Western blot analysis relative to beta-actin protein expression; type: functional, cell-based; summary of the method: as §2
Astrocyte [7] = assay: Increase of EAAT2 expression in mouse primary astrocytes at 1 uM after 24 hrs by Western blot analysis relative to beta-actin protein expression; type: functional; summary of the method: as §2
Astrocyte [8] = assay: Increase of EAAT2 expression in mouse primary astrocytes at <5 uM after 24 hrs by Western blot analysis relative to control; type: functional
Astrocyte [9] = assay: Increase of EAAT2 expression in mouse primary astrocytes at 10 uM after 24 hrs by Western blot analysis relative to GAPDH protein expression; type: functional; summary of the method: as §2

Row | EC50 (Astrocyte [2]) [nM] | EC50 (Astrocyte [6]) [nM] | SMILES | fold change (FC) (Astrocyte [1]) | fold change (FC) (Astrocyte [3]) | fold change (FC) (Astrocyte [4]) | fold change (FC) (Astrocyte [5]) | fold change (FC) (Astrocyte [7]) | fold change (FC) (Astrocyte [8]) | fold change (FC) (Astrocyte [9])
1 | 1800 | 2700 | Cc1ccc(CSc2ccc(-c3ccccn3)nn2)c(C)c1 | 6.4 | 2.2 | 6.4 | 1.9 | 2 | >6 | 6
2 |  |  | CC(Oc1ccc(-c2ccccn2)nn1)c1c(F)cccc1Cl (centres undefined) | 3 |  |  | 1.6 |  |  | 
3 |  |  | Clc1ccccc1CSc1ccc(-c2cccnc2)nn1 | 1.2 |  |  | 1.2 |  |  | 
4 |  |  | Clc1cccc(CSc2ccc(-c3ccccn3)nn2)c1Cl | 2.4 |  |  | inactive |  |  | 
5 |  |  | Clc1ccccc1CSc1ccc(-c2ccncc2)nn1 | 1.7 |  |  | 1.5 |  |  | 
6 |  |  | Fc1cccc(Cl)c1CSc1ccc(-c2ccccn2)nn1 | 2 |  |  | inactive |  |  | 
7 | 500 | 500 | Clc1cccc(Cl)c1CSc1ccc(-c2ccccn2)nn1 | 3.9 | 3.5 | 3.9 | 1.5 | 3 |  | 3.5
8 |  |  | Fc1cccc(Cl)c1CSc1ccc(-c2ccncc2)nn1 | 1.9 |  |  | inactive |  |  | 
9 | 3200 | 3300 | Clc1ccccc1CSc1ccc(-c2ccccn2)nn1 | 4 | 1.6 | 4 | 2.1 | 1.1 |  | 4.5
10 |  |  | Fc1cccc(Cl)c1COc1ccc(-c2ccccn2)nn1 | 2.9 |  |  | 1.1 |  |  | 
11 |  |  | Cc1ccc(CSc2ccc(-c3ccncc3)nn2)cc1 | 2.4 |  |  | 1.3 |  |  | 
12 | 500 | 1700 | Clc1cccc(CSc2ccc(-c3ccccn3)nn2)c1 | 4.1 | 4.2 | 4.1 | 2.1 | 4 |  | 3.8
13 |  |  | Cc1ccccc1CCSc1ccc(-c2ccccn2)nn1 | 2.8 |  |  | 1.2 |  |  | 
14 |  |  | Cc1ccccc1CNC(=O)c1ccc(-c2ccccn2)nn1 | 1.4 |  |  | inactive |  |  | 
15 |  |  | Cc1ccccc1CSc1ccc(-c2cccnc2)nn1 | inactive |  |  | 1.5 |  |  | 
16 | 3300 | 3300 | Fc1cccc(Cl)c1CCSc1ccc(-c2ccccn2)nn1 | 6.7 | 1.2 | 6.7 | 1.9 | 1.2 | >6 | 5.3
17 |  |  | Fc1cccc(Cl)c1CCOc1ccc(-c2ccccn2)nn1 | 3.1 |  |  | 2.2 |  |  | 
18 |  |  | Fc1cccc(Cl)c1CSc1ccc(-c2cccnc2)nn1 | 2.3 |  |  | inactive |  |  | 
19 |  |  | Clc1ccc(Cl)c(CSc2ccc(-c3ccccn3)nn2)c1 | 2.5 |  |  | 1.4 |  |  | 
20 | 2600 | 2600 | Fc1ccc(CSc2ccc(-c3ccccn3)nn2)c(F)c1 | 3.8 | 1 | 3.8 | 2.4 | 1 |  | 3.7
21 |  |  | Cc1ccc(COc2ccc(-c3ccccn3)nn2)c(C)c1 | 2 |  |  | inactive |  |  | 
22 |  |  | Cc1ccc(-c2ccc(SCc3c(F)cccc3Cl)nn2)cc1 | 2.3 |  |  | 1.2 |  |  | 
23 |  |  | O=S(=O)(Cc1c(F)cccc1Cl)c1ccc(-c2ccccn2)nn1 | 2.8 |  |  | 1.4 |  |  | 
24 |  |  | Clc1ccc(CSc2ccc(-c3ccccn3)nn2)c(Cl)c1 | inactive |  |  | 1.8 |  |  | 
25 | 2400 | 2600 | Cc1cccc(C)c1CSc1ccc(-c2ccccn2)nn1 | 6.5 | 2 | 6.5 | inactive | 2 | >6 | 6.4
26 |  |  | Cc1cccc(C)c1COc1ccc(-c2ccccn2)nn1 | 3.2 |  |  | 2.1 |  |  | 
27 |  |  | Fc1cccc(F)c1CSc1ccc(-c2ccccn2)nn1 | 2.2 |  |  | 2.1 |  |  | 
